Screening results (PubChem)
NadD inh – blocks S. aureus nicotinate mononucleotide adenylyltransferase | actives 0.78% (n = 360,000) | purified NadD enzyme, colorimetric absorbance read-out | inhibition, % at 20 µM | AID 602399; in the data active = inhibition above about 26%
ATG4B inh – inhibitors of human ATG4B cysteine protease | actives 0.51% (n = 340,000) | ATG4B cleavage of LC3-PLA2, NBD-HPC fluorescence, 1 h | Q9Y4P1 | inhibition, % at 8.33 µM; in the data active = inhibition above about 40%
Target sequence (Q9Y4P1 whole entry, looked up): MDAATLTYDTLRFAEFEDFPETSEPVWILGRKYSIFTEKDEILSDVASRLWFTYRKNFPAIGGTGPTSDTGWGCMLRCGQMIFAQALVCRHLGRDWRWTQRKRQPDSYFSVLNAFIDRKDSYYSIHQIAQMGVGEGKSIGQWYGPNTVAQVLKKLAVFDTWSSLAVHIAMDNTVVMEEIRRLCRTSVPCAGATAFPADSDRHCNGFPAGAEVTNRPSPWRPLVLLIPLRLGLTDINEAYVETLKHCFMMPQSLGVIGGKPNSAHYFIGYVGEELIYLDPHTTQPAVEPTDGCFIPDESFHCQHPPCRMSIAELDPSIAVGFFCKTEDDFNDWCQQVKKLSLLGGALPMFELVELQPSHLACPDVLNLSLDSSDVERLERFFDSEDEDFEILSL
SENP1 inh – blocks the human SENP1 SUMO protease catalytic domain; inhibition, % at 10 µM; AID 624204; recombinant SENP1 catalytic domain, CyPet-SUMO1-YPet FRET cleavage; actives 0.21% (n = 360,000); Q9P0U3;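 active = inhibition at least 30% at 10 µM, raw YFP signal under a set limit, fluorescence ratio 0.5 to 1.5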;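 note: 0% = enzyme with DMSO and 100% = no enzyme wells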
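system = hSENP1 catalytic domain, recombinant | reagent = SFCypet-SUMO1-SFYpet substrate at 25 nM | doses = one dose per compound, 10 µM, 0.5% DMSO | incubation = enzyme reaction for 50 min at room temperature, dark | measured by = FRET, CFP and YFP emission | controls = no-enzyme low, enzyme-DMSO high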
GRIN3A LBD mod – modulators (binders) of human NR3A ligand-binding domain; NR3A LBD differential scanning fluorimetry, Tm shift; 0% = protein alone, 100% = glycine-bound protein; Tm shift relative to glycine control, % at 25 µM; actives 2.5% (n = 340,000); AID 1259313;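 active = melting temperature shift of at least 10% of the positive control shift, at one fixed dose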
UCH37 DUB inh – human UCH37 deubiquitinating enzyme inhibition. inhibition, % (concentration not given with the values). AID 588478. purified proteasome/UCH37, Ub-AMC cleavage fluorescence. Q9Y5K5. actives 0.33% (n = 330,000);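 active = mean inhibition over replicate wells above about 20%, limit read from the data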;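 note: 0% = compound-free wells with enzyme and 100% = wells lacking proteasome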
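Signal – fluorescence, ex 355 nm, em 460 nm · System – Proteasome-bound UCH37 · Input – 0.15 nM proteasome as dispensed · Timing – 30 min preincubation with enzyme, 25 min cleavage at room temperature · Read-out basis – percent inhibition of cleavage signal versus uninhibited and no-proteasome wells · Medium – Tris-HCl pH 7.4 with ATP-MgCl2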
* hit, by the source's call; x = not tested or not shown. An excerpt weighted towards active compounds, which were near 3.6% of everything screened.

SMILES	NadD inh	ATG4B inh	SENP1 inh	GRIN3A LBD mod	UCH37 DUB inh
O=C(CCN1C(=O)/C(=C\c2cccs2)SC1=S)Nc1ccccn1	4	-2	10	-9	8
COc1ccc(CCNS(=O)(=O)c2cccc(S(=O)(=O)N3CCCC3)c2)cc1OC	-6	-6	1	14*	-2
COc1ccc(-c2csc(NC(=S)NC(=O)c3ccccc3)n2)cc1Br	11	-3	0	40*	5
C=CCn1c(SCc2nc3c(c(=O)[nH]c(=O)n3CCCC)n2CCC)nnc1-c1ccccc1	8	-5	-1	-1	29*
Cc1nc(-c2coc3cc(C)c(N=O)c(O)c3c2=NN)cs1	x	x	x	x	7
C(=N\Nc1nc(Nc2ccccc2)nc(N2CCOCC2)n1)/c1c[nH]c2ccccc12	x	-25	x	18*	x
Cc1cc([N+](=O)[O-])c(C)cc1-c1ccc(C=NNC(=O)c2cccnc2)o1	x	x	x	x	9
Cc1ccccc1NCCC(=O)Nc1ccc(Cl)cc1	-7	-12	0	14*	5
Oc1[nH]c2ccccc2c1N=Nc1nc2ccccc2s1	5	-5	41*	2	5
CCCCNC(=S)NN=Cc1ccc(C#N)cc1	x	x	x	x	1
N#CCSc1nc2ccccc2c(=O)n1CC1CCCC1	-1	20	-11	-2	-1
C#CCOc1c(Cl)cc(C=NO)cc1OC	x	x	x	x	2
Cc1ccc(C=NNC(=O)c2nnn(-c3nonc3N)c2CSc2ccccc2)cc1	x	x	x	x	3
Cc1ccc(S(=O)(=O)N2CCCCC2)cc1NC(=O)Nc1ccc(Cl)cc1Cl	26	3	0	14*	1
COCc1cc(C)nc(OCC(=O)NN=Cc2ccc(-c3cc([N+](=O)[O-])ccc3C)o2)c1C#N	x	x	x	x	14
CC(Cc1ccccc1)=NNC(=O)CNC(=O)c1cccc(Cl)c1	x	x	x	x	3
COc1ccccc1NC(=O)COc1ccc(CO)cc1Cl	-2	0	-1	11*	2
CCN(CC)S(=O)(=O)c1ccc(OC)c(NC(=O)COc2ccc3c(C)cc(=O)oc3c2)c1	15	-15	-4	11*	-28
CCOC(=O)c1sc(Nc2ccc(Br)cc2)nc1C	-8	-11	0	14*	-5
C#CCOCCOCCOCCNc1nc(N2CCN(C(=O)CCCCCCCCCCNC(=O)[C@@H](CCSC)n3cc(CCO)nn3)CC2)nc(N2CCN(C(=O)CCCCCCCCCCNC(=O)[C@H]([C@@H](C)CC)n3cc(CCCCCN)nn3)CC2)n1	x	45*	x	17*	x
Oc1ccc(-c2cn3c(n2)SCC3)cc1	-2	-12	0	37*	1
O=C(N/N=C/C(Br)=C/c1ccccc1)c1cc(-c2ccco2)[nH]n1	28	-2	-7	22*	x
Cc1nc(NCCNC(=O)c2ccco2)c2c(C)c(C)sc2n1	-2	-11	0	14*	-2
C/C(=C\C(=O)c1ccc(F)cc1)NCc1ccc2c(c1)OCO2	7	-4	-1	14*	1
CCOc1cc(C=NO)ccc1OCc1ccc([N+](=O)[O-])cc1	x	x	x	x	3
SMILES	NadD inh	ATG4B inh	SENP1 inh	GRIN3A LBD mod	UCH37 DUB inh
COc1cc(/C=C(\C#N)C(=O)NCC2CCCO2)ccc1OC(C)C (stereo not drawn)	2	0	1	11*	5
COc1ccccc1C(=O)Nc1ccc(C(=O)/C=C/c2cccs2)cc1	-10	10	0	11*	2
N#CC1=C(N)NC(SCc2ccc(Cl)cc2)=C(C#N)C12CCCCC2	1	4	-1	6	0
O=C1CNC(=S)N1Cc1ccc(F)cc1	0	0	1	72*	1
COc1ccc(C(=O)Nc2ccc(Cl)cn2)cc1Cl	-2	-1	0	30*	1
CCOC(=O)NN=Cc1ccc(C)s1	x	x	x	x	2
Cc1ccc(Cn2nnc3c(=O)[nH]c(C4CCN(S(=O)(=O)c5ccc(F)cc5)CC4)nc32)cc1	15	-12	-1	-3	-2
Cc1ccc(NC(=O)C2=C(c3ccccc3)S(=O)(=O)CCS2(=O)=O)cc1	-1	-3	-1	14*	3
Cc1cccc(N2CC34C=CC(O3)C(C(=O)O)C4C2=O)c1 (stereo not drawn)	-2	-10	0	-1	0
